pEC50, pKi: −log10 of the molar value. Active and inactive are the calls of the source. The rule behind the calls is not given here. Bridge positions count the residues as written; N and C are the ends. Square brackets hold non-standard residues; d marks the D form. Peptide text beside a SMILES is read from it. dNle = CCCC[C@@H](N)C(=O)O
Experiments:
[1] = molecular target: Kappa-type opioid receptor (Mus musculus) (UniProt P33534); test: Agonist activity at mouse KOR expressed in HEK293 cell assessed as maximal inhibition of cAMP concentration incubated for 1 hrs by time-resolved fluorescence resonance energy transfer assay relative to control; type: functional, cell-based; conditions: filed as agonist
Outline: (§1)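 HEK293 cells stably expressing mouse KOR, 2000 cells/well, exposed to log-spaced peptide concentrations with forskolin (10 µM final) for 30 min at 37 °C. Eu-cryptate cAMP and d2-labelled anti-cAMP antibody then added for 1 h at room temperature. HTRF read as the 665/620 nm ratio, in triplicate. Three-parameter fit with bottom fixed at zero and slope one gives EC50 and Emax. Normalised to the highest dyn A 1–13 concentration (100%).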

[2] = Stability of the compound in simulated gastric fluid at pH 1.2 assessed as drug degradation by UPLC-UV analysis; type: ADME
Outline: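 Peptide stock (2 mM in water) diluted 5:95 into USP simulated gastric fluid, pepsin added after adjusting to pH 1.2, incubated at 37 °C. Aliquots taken at 0, 15, 30 min and 1, 3, 6 h, quenched in ice-cold methanol. Data fitted to exponential decay for half-life.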

[3] = molecular target: T1, Kappa-type opioid receptor (Mus musculus, UniProt P33534); test: Displacement of [3H]-diprenorphine from mouse KOR expressed in HEK293 cell membranes by radioligand binding assay relative to control; design: species or system Cell membrane
Outline: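 Membranes from HEK293 cells stably expressing mouse KOR (7 µg/assay). Filtered onto PEI-soaked GF/C filters. Specific binding = total minus nonspecific, normalized to binding without peptide. […]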

[4] = molecular target: T1, Kappa-type opioid receptor; test: Agonist activity at mouse KOR expressed in HEK293 cell assessed as inhibition of cAMP concentration incubated for 1 hrs by time-resolved fluorescence resonance energy transfer assay; type: functional, cell-based
Outline: as §1, with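 “temperature.” for “temperature. HTRF read as the 665/620 nm ratio, in triplicate.”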

[5] = organism: Mus musculus; test: Analgesic activity in chronic visceral hypersensitivity-induced chronic abdominal pain mouse model assessed as reduction in colonic nociceptor mechano-sensitivity at 0.1 uM measured at 5 mins by Von Frey filament assay; type: functional
Outline: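 Ex vivo colon with attached splanchnic nerves from male C57BL/6J mice, 28 days after DNBS-induced colitis. Colon superfused with carbogen-gassed modified Krebs at 34 °C. Single-unit extracellular recordings of nociceptor firing to 2 g von Frey filament stimulation, repeated after 5 min drug application via a metal ring over the receptive field.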

[6] = Toxicity in mouse assessed as motor coordination by measuring latency to fall in mouse at 5 mg/kg, ip measured at 45 mins by rotarod test; type: organism-based; conditions: in vivo, 0.75 h
Outline: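 Male C57BL/6N mice (8 weeks) given 5 mg/kg i.p. in saline (10 µL/g); vehicle 0.9% NaCl. After habituation, drum accelerated from 4 to 40 rpm. Three trials 15 min apart, starting 45 min post-injection; latency to fall averaged. Mean ± SEM, one-way ANOVA with Fisher's LSD, N = 8–12/group.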

[7] = Toxicity in mouse assessed as […] by measuring flinch response in mouse at 5 mg/kg, ip measured at 60 mins by […]; type: organism-based; conditions: in vivo, 1 h
Outline: (§2)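 Male C57BL/6N mice given 5 mg/kg i.p. in saline (vehicle 0.9% NaCl). Jump-flinch test 60 min post-injection: 1 min exploration, then 1 s foot shocks every 30 s at six intensities. Intensity at first flinch, vocalization and jump recorded. Mean ± SEM, one-way ANOVA with Fisher's LSD, N = 8–12/group.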

[8] = test system: Mus musculus; test: Reduction in visceromotor response in chronic visceral hypersensitivity-induced chronic abdominal pain mouse model measured at different colorectal distention pressure at 10 uM intra-colonic administration as enema by electromyography; type: functional, organism-based
Outline: (§3)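 Healthy or CVH (DNBS 6 mg in 30% ethanol enema, 28 d recovery) female mice. Under brief isoflurane, 100 µL enema of saline vehicle or peptide (10 µM). EMG from abdominal muscle electrodes during balloon CRD at 20, 40, 50, 60 and 80 mmHg (20 s each), run 10–30 min after dosing. Rectified, integrated AUC; mean ± SEM.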

[9] = molecular target: Kappa-type opioid receptor (Mus musculus) (UniProt P33534); test: Displacement of [3H]-diprenorphine from mouse KOR expressed in HEK293 cell membranes at 10 uM by two-point binding assay; conditions: Cell membrane, filed as agonist
Outline: (§4)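 Two-point competition at 10 µM and 100 nM peptide. Membranes (7 µg) from HEK293 cells stably expressing mouse KOR incubated with [3H]-diprenorphine (1 nM final) for 1 h at 37 °C in 50 mM Tris–HCl pH 7.4, 10 mM MgCl2, 0.1% BSA. Stopped by filtration onto PEI-soaked GF/C filters. Nonspecific binding subtracted; normalised to specific binding without peptide; mean ± SD.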

[10] = molecular target: T1, Kappa-type opioid receptor; test: Agonist activity at EGFP-tagged mouse KOR expressed in HEK293 cells co-expressing beta-arrestin2 nano-luciferase assessed as beta-arrestin2 recruitment for 5 mins by BRET assay; type: functional, cell-based
Outline: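 HEK293 cells co-transfected with human β-arrestin-2 nano-luciferase and mouse KOR-EGFP plasmids (1:10). After ≥16 h they were plated in phenol red-free DMEM with 10% FBS and left to adhere overnight, then serum-starved 1 h at 37 °C. Furimazine (1:50) added for 5 min at 37 °C, with a 5 min baseline. Peptide added for 5 min at 37 °C in triplicate. Luminescence read at 460 nm and EGFP fluorescence at 510 nm.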

[11] = molecular target: Delta-type opioid receptor (Mus musculus, UniProt P32300); test: Displacement of [3H]-diprenorphine from mouse DOR expressed in HEK293 cell membranes by radioligand binding assay relative to control; design: species or system Cell membrane
Outline: (§5)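 Membranes from HEK293 cells stably expressing mouse DOR (20 µg/assay) or MOR (50 µg/assay). Incubated with 1 nM final [3H]-diprenorphine in 50 mM Tris–HCl pH 7.4, 10 mM MgCl2, 0.1% BSA for 1 h at 37 °C, in duplicate. Stopped by filtration onto PEI-soaked GF/C filters. Specific binding = total minus nonspecific, normalized to specific binding without peptide; n = 2.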

[12] = organism: Mus musculus; test: Analgesic activity in chronic visceral hypersensitivity-induced chronic abdominal pain mouse model assessed as reduction in mechanical stimulation induced action potential firing of colonic nociception at 1 uM measured at 5 mins […]; type: functional
Outline: (§6)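 Ex vivo colon with attached splanchnic nerve from DNBS-induced CVH mice. Colon superfused with carbogen-gassed modified Krebs at 34 °C. Single-unit extracellular recording of nociceptor firing to 2 g von Frey probing, repeated after 5 min ring application of peptide (1 µM), with or without 5 min nor-BNI pre-incubation. Paired t-test.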

[13] = molecular target: Kappa-type opioid receptor (Mus musculus) (UniProt P33534); test: Displacement of [3H]-diprenorphine from mouse KOR expressed in HEK293 cell membranes at 100 nM by two-point binding assay; conditions: Cell membrane, filed as agonist; outline: as §4
[14] = test system: Mus musculus; test: Effect on healthy mouse assessed as visceromotor response measured at different colorectal distention pressure at 10 uM intra-colonic administration as enema by electromyography; type: ADME, organism-based; conditions: in vivo, other; outline: as §3
[15] = organism: Mus musculus; test: Analgesic activity in chronic visceral hypersensitivity-induced chronic abdominal pain mouse model assessed as reduction in colonic nociceptor mechano-sensitivity at 1 uM in presence of 0.1 uM nor-BNI measured at 5 mins […]; type: functional; outline: as §6
[16] = Toxicity in mouse assessed as […] by measuring vocalization in mouse at 5 mg/kg, ip measured at 60 mins by […]; type: organism-based; conditions: in vivo, 1 h
[17] = molecular target: Mu-type opioid receptor (Mus musculus, UniProt P42866); test: Displacement of [3H]-diprenorphine from mouse MOR expressed in HEK293 cell membranes by radioligand binding assay relative to control; design: species or system Cell membrane; outline: as §5
[18] = Toxicity in mouse assessed as […] by measuring jump response in mouse at 5 mg/kg, ip measured at 60 mins by […]; type: organism-based; conditions: in vivo, 1 h; outline: as §2

T1 sequence (P33534 whole entry): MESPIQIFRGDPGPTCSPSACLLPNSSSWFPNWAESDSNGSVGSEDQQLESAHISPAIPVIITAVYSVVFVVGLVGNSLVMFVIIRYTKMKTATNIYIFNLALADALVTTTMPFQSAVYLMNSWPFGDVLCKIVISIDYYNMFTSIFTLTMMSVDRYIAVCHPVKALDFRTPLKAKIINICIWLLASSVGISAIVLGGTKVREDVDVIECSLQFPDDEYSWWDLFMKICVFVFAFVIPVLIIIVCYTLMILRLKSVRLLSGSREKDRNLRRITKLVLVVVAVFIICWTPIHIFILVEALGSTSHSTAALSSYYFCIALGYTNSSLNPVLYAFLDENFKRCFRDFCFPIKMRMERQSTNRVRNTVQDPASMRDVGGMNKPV
Chain of Kappa-type opioid receptor (Mus musculus) (P33534 whole entry): as above
Chain of Delta-type opioid receptor (P32300 whole entry): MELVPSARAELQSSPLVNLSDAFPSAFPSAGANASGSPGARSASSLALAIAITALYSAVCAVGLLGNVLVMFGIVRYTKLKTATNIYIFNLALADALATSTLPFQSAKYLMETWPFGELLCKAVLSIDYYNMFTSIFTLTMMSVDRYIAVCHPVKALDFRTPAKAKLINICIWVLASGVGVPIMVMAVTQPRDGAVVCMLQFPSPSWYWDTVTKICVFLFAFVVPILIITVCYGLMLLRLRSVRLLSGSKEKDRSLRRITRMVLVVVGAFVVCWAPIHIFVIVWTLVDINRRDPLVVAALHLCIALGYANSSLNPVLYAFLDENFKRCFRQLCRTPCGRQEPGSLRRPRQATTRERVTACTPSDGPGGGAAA
Chain of Mu-type opioid receptor (P42866 whole entry): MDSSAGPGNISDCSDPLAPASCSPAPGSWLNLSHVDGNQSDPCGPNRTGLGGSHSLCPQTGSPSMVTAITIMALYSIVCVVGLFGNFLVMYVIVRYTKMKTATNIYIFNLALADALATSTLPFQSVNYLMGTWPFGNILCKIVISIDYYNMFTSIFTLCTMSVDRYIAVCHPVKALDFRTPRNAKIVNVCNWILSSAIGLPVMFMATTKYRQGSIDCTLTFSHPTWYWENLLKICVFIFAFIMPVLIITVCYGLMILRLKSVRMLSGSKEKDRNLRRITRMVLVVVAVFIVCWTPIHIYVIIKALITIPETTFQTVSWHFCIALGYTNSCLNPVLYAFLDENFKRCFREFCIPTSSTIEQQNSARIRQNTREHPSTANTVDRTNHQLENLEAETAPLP

CC[C@H](C)[C@H](NC(=O)[C@H](CCCN=C(N)N)NC(=O)[C@H](CCCN=C(N)N)NC(=O)[C@H](CC(C)C)NC(=O)[C@H](Cc1ccccc1)NC(=O)CNC(=O)CNC(=O)[C@@H](N)Cc1ccc(O)cc1)C(=O)N[C@@H](CCCN=C(N)N)C(=O)N1CCC[C@H]1C(=O)N[C@@H](CCCCN)C(=O)N[C@@H](CC(C)C)C(=O)N[C@@H](CCCCN)C(N)=O
Emax [1]: 100%
half-life [2]: < 15 min

CC[C@H](C)[C@@H]1NC(=O)[C@@H]2CCCN2C(=O)[C@@H]2CCCN2C(=O)[C@H]([C@@H](C)CC)NC(=O)[C@H](CO)NC(=O)[C@H](CCCCN)NC(=O)[C@H]([C@@H](C)O)NC(=O)[C@@H]2CSSC[C@H](NC1=O)C(=O)N[C@@H](Cc1ccccc1)C(=O)N1CCC[C@H]1C(=O)N[C@@H](CC(=O)O)C(=O)NCC(=O)N[C@@H](CCCNC(=N)N)C(=O)N2
pKi [3]: < 4.52

CC[C@H](C)[C@@H]1NC(=O)[C@H](CCCNC(=N)N)NC(=O)[C@H](CCCNC(=N)N)NC(=O)[C@H](CC(C)C)NC(=O)[C@H](Cc2ccccc2)NC(=O)CNC(=O)CNC(=O)[C@H](Cc2ccc(O)cc2)NC(=O)[C@@H]2CSSC[C@H](NC1=O)C(=O)N[C@@H](Cc1ccccc1)C(=O)N1CCC[C@H]1C(=O)N[C@@H](CC(=O)O)C(=O)NCC(=O)N[C@@H](CCCNC(=N)N)C(=O)N2
pKi ([3]; hek293): 5.49
pEC50 ([4]; hek293): 5.85

Oc1ccc2c3c1O[C@H]1c4[nH]c5c(c4C[C@@]4(O)[C@@H](C2)N(CC2CC2)CC[C@]314)C[C@@]1(O)[C@H]2Cc3ccc(O)c4c3[C@@]1(CCN2CC1CC1)[C@H]5O4
Activity [5]: inactive

CC[C@H](C)[C@@H]1NC(=O)[C@@H]2CCCN2C(=O)[C@@H]2CCCN2C(=O)[C@H]([C@@H](C)CC)NC(=O)[C@H](CO)NC(=O)[C@H](C)NC(=O)[C@H]([C@@H](C)O)NC(=O)[C@@H]2CSSC[C@H](NC1=O)C(=O)N[C@@H](Cc1ccc(O)cc1)C(=O)NCC(=O)NCC(=O)N[C@@H](Cc1ccccc1)C(=O)N[C@@H](CCCNC(=N)N)C(=O)N2 (cyclo(ASIPPICYGGFRCT); disulfide 7-13)
pKi ([3]; hek293): < 5.00

CC[C@H](C)[C@@H]1NC(=O)[C@@H]2CCCN2C(=O)[C@@H]2CCCN2C(=O)[C@H]([C@@H](C)CC)NC(=O)[C@H](CO)NC(=O)[C@H](C)NC(=O)[C@H]([C@@H](C)O)NC(=O)[C@@H]2CSSC[C@H](NC1=O)C(=O)N[C@H](Cc1ccccc1)C(=O)N[C@H](Cc1ccccc1)C(=O)N[C@H](CC(C)C)C(=O)N[C@H](CCCCN)C(=O)N[C@@H](CCCNC(=N)N)C(=O)N2 (cyclo(ASIPPIC[dF][dF][dL][dK]RCT); disulfide 7-13)
pKi ([3]; hek293): < 5.00

CCCC[C@H]1NC(=O)[C@@H](Cc2ccccc2)NC(=O)[C@@H](Cc2ccccc2)NC(=O)[C@@H]2CSSC[C@H](NC(=O)[C@H](CCCNC(=N)N)NC(=O)[C@@H](CCCNC(=N)N)NC1=O)C(=O)N[C@@H]([C@@H](C)O)C(=O)N[C@@H](C)C(=O)N[C@@H](CO)C(=O)N[C@@H]([C@@H](C)CC)C(=O)N1CCC[C@H]1C(=O)N1CCC[C@H]1C(=O)N[C@@H]([C@@H](C)CC)C(=O)N2 (cyclo(ASIPPIC[dF][dF][dNle][dR]RCT); disulfide 7-13)
pKi ([3]; hek293): < 5.00

CC[C@H](C)[C@@H]1NC(=O)[C@@H]2CCCN2C(=O)[C@H](Cc2ccccc2)NC(=O)CNC(=O)CNC(=O)[C@H](Cc2ccc(O)cc2)NC(=O)[C@H]([C@@H](C)O)NC(=O)[C@@H]2CSSC[C@H](NC1=O)C(=O)N[C@@H](Cc1ccccc1)C(=O)N1CCC[C@H]1C(=O)N[C@@H](CC(=O)O)C(=O)NCC(=O)N[C@@H](CCCNC(=N)N)C(=O)N2 (cyclo(CFPDGRCTYGGFPI); disulfide 1-7)
pKi ([3]; hek293): < 5.00

CC[C@H](C)[C@@H]1NC(=O)[C@@H]2CSSC[C@H](NC(=O)[C@H](CCCCN)NC(=O)[C@H](CC(C)C)NC(=O)[C@H](CCCCN)NC(=O)[C@@H]3CCCN3C(=O)[C@H](CCCNC(=N)N)NC1=O)C(=O)N[C@@H](Cc1ccc(O)cc1)C(=O)NCC(=O)NCC(=O)N[C@@H](Cc1ccccc1)C(=O)N[C@@H](CC(C)C)C(=O)N[C@@H](CCCNC(=N)N)C(=O)N[C@@H](CCCNC(=N)N)C(=O)N2 (cyclo(CIRPKLKCYGGFLRR); disulfide 1-8)
Activity [6]: Non-Toxic
Activity [7]: Non-Toxic
Activity [8]: Active
Activity [9]: Active
pEC50 [10]: 5.85
pKi [3]: 7.68
pKi [11]: < 5.00
Activity [12]: Active
Activity [13]: Active
Activity [14]: Non-Toxic
Activity [15]: Active
Activity [16]: Non-Toxic
pEC50 [4]: 7.35
pKi [17]: < 5.00
Activity [18]: Non-Toxic

— ChEMBL document CHEMBL5032509, “Design of a Stable Cyclic Peptide Analgesic Derived from Sunflower Seeds that Targets the κ-Opioid Receptor for the Treatment of Chronic Abdominal Pain” (J Med Chem, 2021)
